Data as given in ChEMBL document CHEMBL1132709, “Novel cyclopropapyrroloindole derivative (AT-3510) bearing methoxycarbonyl and trifluoromethyl groups” (J Med Chem, 1999).
Values after ≈ are worked out from the molar mass of the structure shown.

Tests used:
Mus musculus [1] = assay: In vivo concentration required to inhibit the Colon 26 murine […] cell growth by 50%; assay type: functional
Mus musculus [2] = assay: In vivo antitumor activity (3.13 mg/kg) is the measure of tumor growth inhibition of human tumor xenograft DLD-1 (colon) implanted sc in mice.; assay type: functional
Method in brief: (§1)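 Tumor fragments (2–3 mm3) implanted sc into female BALB/cA Jcl-nu mice on day 0; single iv dose given once tumor volume reached about 100 mm3. Read-out is maximum tumor growth inhibition, as percentage versus untreated group.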

Mus musculus [3] = assay: In vivo antitumor activity (3.13 mg/kg) is the measure of tumor growth inhibition of human tumor xenograft WiDr (colon) implanted sc in mice.; assay type: functional; method in brief: as §1
Mus musculus [4] = assay: In vivo antitumor activity is the measure of tumor growth inhibition of Colon 26 murine […] cells.; assay type: functional
Method in brief: (§2)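 Colon 26 cells (10^6/mouse) inoculated sc into male CDF1 mice on day 0; single iv dose on day 7. Tumor growth inhibition expressed as percentage versus untreated group.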

Mus musculus [5] = assay: In vivo antitumor activity (3.13 mg/kg) is the measure of tumor growth inhibition of human tumor xenograft HCT116 (colon) implanted sc in mice.; assay type: functional; method in brief: as §1
[6] = Ratio between max dose within 10% body weight loss and tumor growth inhibition; assay type: functional
Method in brief: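 Ratio of maximum dose within 10% body weight loss to the dose giving 50% tumor growth inhibition, in sc Colon 26-bearing mice dosed iv.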

Mus musculus [7] = assay: In vivo antitumor activity (3.13 mg/kg) is the measure of tumor growth inhibition of human tumor xenograft NUGC-3 (stomach) implanted sc in mice.; assay type: functional; method in brief: as §1
Mus musculus [8] = assay: In vivo antitumor activity (1 mg/Kg) is the measure of tumor growth inhibition of colon 26 murine […] cells.; assay type: functional
Method in brief: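 Colon 26 cells (10^6/mouse) inoculated sc into male CDF1 mice on day 0; drug given iv on day 7. Read-out is percentage tumor growth inhibition versus the untreated group.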

HeLa = assay: Concentration required to inhibit the growth of HeLaS3 human uterine cervix carcinoma cells by 50%; assay type: functional, cell-based
Mus musculus [9] = assay: In vivo antitumor activity (0.0884 mg/Kg) is the measure of tumor growth inhibition of colon 26 murine […] cells.; assay type: functional; method in brief: as §2
Mus musculus [10] = assay: In vivo concentration required to inhibit the colon 26 murine […] cell growth by 50%; assay type: functional
Mus musculus [11] = assay: In vivo antitumor activity (1 mg/kg) is the measure of tumor growth inhibition of human tumor xenograft WiDr (colon) implanted sc in mice.; assay type: functional
Method in brief: (§3)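 Tumor fragments (2–3 mm3) implanted sc into female BALB/cA Jcl-nu mice on day 0. A single iv dose was given once tumor volume reached about 100 mm3. Read-out is percentage of maximum tumor growth inhibition versus the untreated group.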

Mus musculus [12] = assay: In vivo antitumor activity (0.716 mg/kg) is the measure of tumor growth inhibition of human tumor xenograft NUGC-3 (stomach) implanted sc in mice.; assay type: functional; method in brief: as §3
Mus musculus [13] = assay: In vivo antitumor activity (1 mg/kg) is the measure of tumor growth inhibition of human tumor xenograft HCT116 (colon) implanted sc in mice.; assay type: functional; method in brief: as §3
Mus musculus [14] = assay: In vivo antitumor activity (1 mg/kg) is the measure of tumor growth inhibition of human tumor xenograft DLD-1 (colon) implanted sc in mice.; assay type: functional; method in brief: as §3

Structure (SMILES): COC(=O)c1c(C(F)(F)F)[nH]c2c(OC(=O)N3CCN(C)CC3)cc3c(c12)[C@H](CCl)CN3C(=O)c1cc2cc(NC(=O)c3cc4cccc(OC)c4o3)ccc2[nH]1
- TGI50 (Mus musculus [1]): 0.265 mg/kg
- TGI (Mus musculus [2]): 83%
- TGI (Mus musculus [3]): 86%
- TGI (Mus musculus [4]): 95%
- TGI (Mus musculus [5]): 90%
- Ratio [6]: 7.6
- TGI (Mus musculus [7]): 100%

Structure (SMILES): COC(=O)c1c(C(F)(F)F)[nH]c2c(O)cc3c(c12)[C@H](CCl)CN3C(=O)c1cc2cc(-c3cc4ccccc4o3)ccc2[nH]1 (racemic)
- TGI (Mus musculus [8]): 84%
- IC50 (HeLa): 3.6 ng/mL (≈ 5.92 nM)

Structure (SMILES): Cc1c[nH]c2c1[C@@]13C[C@@H]1CN(C(=O)c1cc4cc(NC(=O)c5cc6ccccc6o5)ccc4[nH]1)C3=CC2=O [ADOZELESIN]
- IC50 (HeLa): 0.0364 ng/mL (≈ 0.0724 nM)
- TGI (Mus musculus [9]): 79%
- Ratio [6]: 2
- TGI50 (Mus musculus [10]): 0.0444 mg/kg

Structure (SMILES): COC(=O)c1c(C)[nH]c2c(OC(=O)N3CCN(C)CC3)cc3c(c12)[C@H](CBr)CN3C(=O)c1cc2cc(OC)c(OC)c(OC)c2[nH]1 [PIBROZELESIN]
- TGI (Mus musculus [11]): 59%
- TGI (Mus musculus [12]): 91%
- TGI (Mus musculus [13]): 73%
- TGI (Mus musculus [14]): 65%
- Ratio [6]: 3.4
